Experiments:
[1] = substrate: COC(=O)C1CC(c2cc(Br)ccc2OCc2ccc(OC)cc2)=NO1; test: (§1) Vmax (maximal I influx) of compound against CFTR (cystic fibrosis transmembrane conductance regulator) in rat was determined
Summary of the method: (§2)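 Cells stably co-expressing human wild-type CFTR and YFP-H148Q were grown to confluence in 96-well plates and washed in PBS. Compounds were added from DMSO stocks, with full dose–responses run. A 100 mM inward iodide gradient was applied at 37 °C. Iodide influx was taken from the slope of the YFP fluorescence time course. Kd and Vmax (mM/s) are means of three or more experiments.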

[2] = substrate: COC(=O)C1CC(c2ccccc2OCc2ccc(Br)cc2)=NO1; test: as §1; summary of the method: as §2
[3] = substrate: COC(=O)C1CC(c2ccccc2OCc2ccc(OC)cc2)=NO1; test: as §1; summary of the method: as §2
[4] = substrate: COC(=O)C1CC(c2ccccc2OCc2cccc(OC)c2)=NO1; test: as §1; summary of the method: as §2
[5] = substrate: COC(=O)c1cc(-c2ccccc2OCc2ccc(Br)cc2)no1; test: as §1; summary of the method: as §2
[6] = substrate: COC(=O)c1onc(-c2ccccc2OCc2ccc(Br)cc2)c1C(=O)OC; test: as §1; summary of the method: as §2
[7] = substrate: COc1ccc(COc2ccc(Br)cc2-c2cc(CO)on2)cc1; test: as §1; summary of the method: as §2
[8] = substrate: COc1ccc(COc2ccccc2-c2cc(CCO)on2)cc1; test: as §1; summary of the method: as §2
[9] = substrate: COc1ccc(COc2ccccc2-c2cc(CO)on2)cc1; test: as §1; summary of the method: as §2
[10] = substrate: COc1ccc(COc2ccccc2C2=NOC(CCl)C2)cc1; test: as §1; summary of the method: as §2
[11] = substrate: COc1ccc(COc2ccccc2C2=NOC(CO)C2)cc1; test: as §1; summary of the method: as §2
[12] = substrate: COc1cccc(COc2ccccc2-c2cc(CCO)on2)c1; test: as §1; summary of the method: as §2
[13] = substrate: COc1cccc(COc2ccccc2-c2cc(CO)on2)c1; test: as §1; summary of the method: as §2
[14] = substrate: COc1cccc(COc2ccccc2C2=NOC(CCl)C2)c1; test: as §1; summary of the method: as §2
[15] = substrate: COc1cccc(COc2ccccc2C2=NOC(CO)C2)c1; test: as §1; summary of the method: as §2
[16] = substrate: ClCc1cc(-c2ccccc2OCc2ccc(Br)cc2)no1; test: as §1; summary of the method: as §2
[17] = substrate: OCCc1cc(-c2ccccc2OCc2ccc(Br)cc2)no1; test: as §1; summary of the method: as §2
[18] = substrate: OCc1cc(-c2ccccc2OCc2ccc(Br)cc2)no1; test: as §1; summary of the method: as §2

B1: Cystic fibrosis transmembrane conductance regulator (Rattus norvegicus), P34158 (protein)
chain: MQKSPLEKASFISKLFFSWTTPILRKGYRHHLELSDIYQAPSSDSADHLSEKLEREWDREQASKKKPQLIHALRRCFVWRFVFYGVLLYLGEVTKAVQPVLLGRIIASYDPDNTEERSIAIYLGIGLCLLFIVRTLLLHPAIFGLHHIGMQMRIAMFSLIYKKTLKLSSRVLDKISIGQLISLLSNNLNKFDEGLALAHFIWIAPLQVVLLMGLLWDLLQFSAFCGLGLLIVLVIFQAILGKMMVKYRDKRAAKINERLVITSEVIDNIYSVKAYCWESAMEKIIESLREEELKMTRRSAYMRFFTSSAFFFSGFFVVFLSVLPYTVINGIVLRKIFTTISFCIVLRMSVTRQFPTAVQIWYDSLGMIRKIQDFLQTQEYKVLEYNLMFTGLVMENVTAFWEEGFQELLEKVQLNNDDRKTSNGENHLSFSHLCLVGNPVLKNINLNIKKGEMLAITGSTGAGKTSLLMLILGELEASEGIIKHSGRVSFSSQISWIMPGTIKENIIFGVSYDEYRYKSVVKACQLQEDITKFAEQDNTVLGEGGVTLSGGQRARISLARAVYKDADLYLLDSPFGYLDVLTEEQIFESCVCKLMASKTRILVTSKMEQLKKADKILILHEGSSYFYGTFSELQSLRPDFSSKLMGYDTFDQFTEERRSSILTETLRRFSVDDASTTWNKAKQSFRQTGEFGEKRKNSILSSFSSVKKISIVQKTPLSIEGESDDLQERRLSLVPDSEHGEAALPRSNMITAGPTFPGRRRQSVLDLMTFTPSSVSSSLQRTRASIRKISLAPRISLKEEDIYSRRLSQDSTLNITEEINEEDLKECFFDDMVKIPTVTTWNTYLRYFTLHRGLFAVLIWCVLVFLVEVAASLFVLWLLKNNPVNGGNNGTKIANTSYVVVITSSSFYYIFYIYVGVADTLLALSLFRGLPLVHTLITASKILHRKMLHSILHAPMSTFNKLKAGGILNRFSKDIAILDDFLPLTIFDFIQLLFIVVGAIIVVSALQPYIFLATVPGLAVFILLRAYFLHTSQQLKQLESEGRSPIFTHLVTSLKGLWTLRAFRRQTYFETLFHKALNLHTANWFMYLATLRWFQMRIDMIFVLFFIVVTFISILTTGEGEGTTGIILTLAMNIMSTLQWAVNSSIDTDSLMRSVSRVFKFIDIQTEESICTKIMKELHSEDSPNALVIKNEHVKKCDTWPSGGEMVVKDLTVKYVDDGNAILENISFSISPGQRVGLLGRTGSGKSTLLSAFLRMLNIKGEIQIDGVSWNSMTLQEWRKAFGVITQKVFIFSGTFRQNLDPNGKWRDEEIWKVADQVGLKSVIEQFPGQLNFTLVDGGYVLSHGHKQLMCLARSVLSKAKIILLDEPSANLDPITYQVIRRVLRQAFAGCTVVLCEHRIEAMLDCQRFLVIEQGNVWQYESLQALLSEKSVFQRALSSSEKMKLFHGRHSSKQKPRTQITAVKEETEEEVQETRL
[1]
  Vmax: 1.04 mM/s
[2]
  Vmax: 0.81 mM/s
[3]
  Vmax: 1.13 mM/s
[4]
  Vmax: 1.08 mM/s
[5]
  Vmax: 1.01 mM/s
[6]
  Vmax: 0.97 mM/s
[7]
  Vmax: 1.03 mM/s
[8]
  Vmax: 1.05 mM/s
[9]
  Vmax: 1.06 mM/s
[10]
  Vmax: 1.2 mM/s
[11]
  Vmax: 1.07 mM/s
[12]
  Vmax: 0.94 mM/s
[13]
  Vmax: 1.04 mM/s
[14]
  Vmax: 1.02 mM/s
[15]
  Vmax: 0.99 mM/s
[16]
  Vmax: 1.02 mM/s
[17]
  Vmax: 1.02 mM/s
[18]
  Vmax: 1.06 mM/s

From ChEMBL document CHEMBL1136128, “3-(2-Benzyloxyphenyl)isoxazoles and isoxazolines: synthesis and evaluation as CFTR activators” (Bioorg Med Chem Lett, 2003)
